Assay results reported in ChEMBL document CHEMBL1149287, “Synthetic bryostatin analogues activate the RasGRP1 signaling pathway” (J Med Chem, 2004).
Active and inactive are the calls of the source. The calls are words filed in the database; no cut-off is given here.

Key:
Rat2 [1] = experiment: Accumulation of Ras-GTP level in Rat2 cells expressing empty pBabePuro vector; type: functional, cell-based; conditions: Rattus norvegicus
Outline: (§1)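 Rat2 fibroblasts (DMEM, 10% FBS) stably carrying retroviral pBabePuro, empty or with human RasGRP1 cDNA, exposed 10 min to 100 nM DAG analogue or DMSO vehicle. Ras-GTP measured by Ras-binding-domain pulldown with pan-Ras immunoblot; phospho-Erk p44/p42 and total Ras by immunoblot.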

Thymocyte [2] = experiment: Activation of ERK in knockout mouse RasGRP1- mutant thymocytes; type: functional, cell-based
Outline: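 Thymocytes isolated in RPMI 1640 with 10% FBS from young wild-type or RasGRP1 knockout mice, given DMSO or DAG analogue for 10 min, then lysed and immunoblotted for phospho-Erk p44/p42.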

PBL = experiment: Induction of T cell activation marker CD69 expression in PBL cells; type: functional, cell-based; conditions: Homo sapiens
Outline: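 Human peripheral blood lymphocytes from a healthy donor, isolated on Ficoll-hypaque, treated immediately overnight in RPMI with 100 nM DAG analogue or DMSO; fixed in 2% paraformaldehyde, co-stained for CD4 (FITC) and CD69 (PE), analysed by flow cytometry.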

[3] = target: T1, RAS guanyl-releasing protein 1 (Homo sapiens) (UniProt O95267); experiment: Induction of translocation of RasGRP1 to plasma membrane in HEK293 cells; type: cell-based
T1 sequence (whole entry): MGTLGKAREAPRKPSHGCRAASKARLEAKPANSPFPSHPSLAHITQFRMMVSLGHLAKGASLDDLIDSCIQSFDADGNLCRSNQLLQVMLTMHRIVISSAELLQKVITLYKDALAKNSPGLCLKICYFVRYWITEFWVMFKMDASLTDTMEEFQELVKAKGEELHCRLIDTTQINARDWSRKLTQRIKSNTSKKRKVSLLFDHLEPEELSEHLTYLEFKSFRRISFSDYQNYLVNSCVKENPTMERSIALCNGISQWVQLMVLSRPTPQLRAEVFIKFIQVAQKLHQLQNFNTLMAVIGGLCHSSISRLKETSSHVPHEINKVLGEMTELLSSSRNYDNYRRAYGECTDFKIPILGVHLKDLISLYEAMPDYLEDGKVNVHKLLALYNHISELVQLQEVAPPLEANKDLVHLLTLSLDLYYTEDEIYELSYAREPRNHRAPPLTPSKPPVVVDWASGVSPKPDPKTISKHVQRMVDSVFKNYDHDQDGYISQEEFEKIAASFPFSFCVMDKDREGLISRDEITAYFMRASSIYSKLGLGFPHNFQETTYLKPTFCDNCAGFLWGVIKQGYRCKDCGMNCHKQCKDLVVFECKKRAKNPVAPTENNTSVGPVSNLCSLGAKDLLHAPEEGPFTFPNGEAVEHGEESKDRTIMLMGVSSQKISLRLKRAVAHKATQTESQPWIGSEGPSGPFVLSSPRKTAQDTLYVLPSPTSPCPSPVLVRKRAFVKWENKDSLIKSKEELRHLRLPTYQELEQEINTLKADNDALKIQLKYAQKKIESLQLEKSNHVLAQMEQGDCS
Outline: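 HEK-293 cells on glass coverslips transfected with 5 μg pEF-GFP-RasGRP1 (or pEF-GFP), after 48 h given 100 nM DAG analogue or DMSO for 10 min at 37 °C, fixed in 4% paraformaldehyde; GFP location imaged by confocal microscopy, at least five 0.45 μm slices per cell.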

Jurkat = experiment: Induction of T cell activation marker CD69 expression in Jurkat T cells at 100 nM; type: functional, cell-based; conditions: Homo sapiens
Outline: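 Jurkat T cells kept in RPMI with 10% FBS, incubated overnight with 100 nM DAG analogue or DMSO, fixed in 2% paraformaldehyde, stained with PE-anti-CD69, surface CD69 read by FACS.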

Lymphocyte [4] = experiment: Induction of T cell activation marker CD69 expression in concanavalin-A activated CD4+ mouse spleen lymphocytes; type: functional, tissue-based
Thymocyte [5] = experiment: Activation of ERK in wild type mouse thymocytes at 100 nM; type: functional, cell-based
Outline: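 Wild-type mouse thymocytes (RPMI 1640, 10% FBS) exposed 10 min to DAG analogue at 100, 10 or 1 nM, then lysed; phospho-Erk p44/p42 detected by immunoblot.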

Lymphocyte [6] = experiment: Induction of T cell activation marker CD69 expression in concanavalin-A activated CD8+ mouse spleen lymphocytes; type: functional, tissue-based
Rat2 [7] = experiment: Induction of increase in Ras-GTP level in Rat2 cells expressing human […] at 100 nM; type: functional, cell-based; outline: as §1

CCCCCCCC(=O)O[C@H]1/C(=C/C(=O)OC)CC2C[C@H]([C@H](O)CC)OC(=O)C[C@H](O)C[C@@H]3CCC[C@H](C[C@H]4CCO[C@H](/C=C/C(C)(C)[C@]1(O)O2)O4)O3
Activity (Rat2 [1]): inactive
Activity (Thymocyte [2]): inactive
Activity (PBL): Active
Activity [3]: Active
Activity (Jurkat): Active
Activity (Lymphocyte [4]): Active
Activity (Thymocyte [5]): Active
Activity (Lymphocyte [6]): Active
Activity (Rat2 [7]): Active

CCCCCCCCCCCCCC(=O)O[C@@H]1[C@@H](C)[C@@]2(O)[C@@H](C=C(CO)C[C@]3(O)C(=O)C(C)=C[C@@H]23)[C@@H]2C(C)(C)[C@]12OC(C)=O
Activity (Rat2 [1]): inactive
Activity (Thymocyte [2]): inactive
Activity (PBL): Active
Activity [3]: Active
Activity (Jurkat): Active
Activity (Lymphocyte [4]): Active
Activity (Thymocyte [5]): Active
Activity (Lymphocyte [6]): Active
Activity (Rat2 [7]): Active

CCCCCCCC(=O)O[C@H]1/C(=C/C(=O)OC)CC2C[C@H]([C@@H](CC)OC)OC(=O)C[C@H](O)C[C@@H]3CCC[C@H](C[C@H]4CCO[C@H](/C=C/C(C)(C)[C@]1(O)O2)O4)O3
Activity (Rat2 [1]): inactive
Activity (Thymocyte [2]): inactive
Activity (PBL): Active
Activity [3]: Active
Activity (Jurkat): Active
Activity (Lymphocyte [4]): Active
Activity (Thymocyte [5]): Active
Activity (Lymphocyte [6]): Active
Activity (Rat2 [7]): Active
